Bioassay records as filed in PubChem BioAssay.
Rows were chosen to be rich in hits. Some 2.2% of all compounds tested hit in one or more screens of this group.
HDAC3 inhib = HDAC3 deacetylase inhibitors, primary screen, biochemical, fluorescence, cell-free homogeneous | Histone deacetylase 3 (Homo sapiens), O15379 | recombinant HDAC3, fluorogenic peptide/trypsin coupled | inhibition, % at 8.3 µM | 320,000 tested, 0.15% active | AID 2718, 2010; in the data active = inhibition above about 26%, passing the limit was not always enough; inconclusive = no clear call, values can overlap the other calls
Target sequence (O15379 whole entry, looked up): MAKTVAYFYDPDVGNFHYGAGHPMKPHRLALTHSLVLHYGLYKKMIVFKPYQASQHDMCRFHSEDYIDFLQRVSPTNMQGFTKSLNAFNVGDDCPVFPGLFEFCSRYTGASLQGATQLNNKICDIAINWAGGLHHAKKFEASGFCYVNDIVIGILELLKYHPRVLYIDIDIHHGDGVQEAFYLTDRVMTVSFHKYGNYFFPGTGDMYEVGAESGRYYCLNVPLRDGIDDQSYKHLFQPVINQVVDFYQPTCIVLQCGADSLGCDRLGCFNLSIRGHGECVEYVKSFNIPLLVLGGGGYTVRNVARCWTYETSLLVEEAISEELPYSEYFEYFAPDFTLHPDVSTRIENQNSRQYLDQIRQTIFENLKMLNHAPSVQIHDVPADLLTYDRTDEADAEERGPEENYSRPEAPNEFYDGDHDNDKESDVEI
AI-2 QS mod = Vibrio harveyi AI-2 quorum sensing modulators, primary screen, JMH597 strain, luminescence/OD600 ratio | 300,000 tested, 0.4% active | Vibrio harveyi JMH597 AI-2 luminescence/OD600 ratio, 9 h; hits give low values; strain lacks LuxN and CqsS sensors; 0 = neutral-control median | activity change, % at 7.5 µM; in the data active = activity change below about -75%, passing the limit was not always enough; inconclusive = no clear call, values can overlap the other calls;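 note: luminescence divided by OD600 gain over 9 h not by final OD600 alone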
PolyA inh = polyadenylation inhibitors in yeast reporter cells, primary screen, luminescence, S. cerevisiae; S. cerevisiae SKY197-pL101 polyadenylation reporter, beta-gal luminescence; efflux-impaired pdr1/pdr3 knockout yeast; score 100 = 6 SD above DMSO; activity score, % at 12 µM; 300,000 tested, 0.02% active;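 active = lowest replicate activity score at least 50, where 100 means six control SD above control mean; inconclusive = lowest score under 50 but half or more replicates reach 50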;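 note: yeast exposed to compound for 9 h at 30 °C; higher score means more reporter readthrough which indicates perturbed polyadenylation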
Efflux pump inh = inhibitors of Candida efflux pumps in yeast, primary screen, S. cerevisiae, Nile Red, multiplex; S. cerevisiae Candida pump triplex; inhibition, % at 10 µM; 330,000 tested, 0.44% active; AID 485275, 2010;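 active = plate passing quality check with inhibition over a set limit, or well fluorescence over plate mean plus 4 SD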;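 note: Nile Red retained in pooled yeast measured as flow cytometry median fluorescence; higher means more Nile Red kept so more efflux inhibition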
T cruzi inh = inhibitors of intracellular T. cruzi growth, primary screen, luminescence, NIH3T3 host cells. T. cruzi beta-gal in NIH3T3, 90 h. inhibition, % (test concentration not listed). 300,000 tested, 1.4% active. AID 1885, 2009;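 active = mean inhibition across valid replicates above about 55%, limit read from the data; inconclusive = mean below that limit but half or more replicates reach it; inactive = mean below it, under half of replicates reach it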;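 note: signal also drops with host cell toxicity which is not excluded here; higher percent means less beta-gal luminescence so fewer parasites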
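System: Mouse NIH/3T3 fibroblasts infected with β-gal-expressing T. cruzi Tulahuen C4 | Quantity: NIH/3T3 cells, 5,000 per well | Reagent: 5000 reporter trypomastigotes per well | Dosing: Compound pinned at 50 nL/well, DMSO | Schedule: 3 h host attachment, then at least 90 h co-culture | Detection: GalScreen luminescence, 60 min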
JMH597 growth rt = Vibrio harveyi growth inhibition, confirmation, counter-screen for AI-2 quorum sensing project, JMH597 strain, OD600 absorbance; AID 2726, 2010; 9 h; lacks LuxN and CqsS sensors; shares compounds with AI-2 QS mod; 750 tested, 1% active; growth inhibition, % at 7.5 µM;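 active = every replicate shows growth inhibition above 50%; inconclusive = at least half, but not all, replicates pass that cutoff; inactive = fewer than half of replicates pass it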
BB721 const-QS lum = luminescence inhibition in constitutive-on V. harveyi, confirmation, counter-screen for LuxS inhibitor project, strain BB721, luminescence readout; shares compounds with AI-2 QS mod; Vibrio harveyi BB721 luminescence, 9 h; inhibition, % at 7.5 µM; 750 tested, 95% active; AID 2727, 2010;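 active = inhibition above about 80% in every replicate, not just on average, limit read from the data; inconclusive = at least half of replicates past the limit, but not all; inactive = fewer than half of replicates past the limit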
BB721 growth = growth inhibition of V. harveyi BB721, confirmation, cytotoxicity control for AI-2 quorum sensing inhibitors, strain BB721, absorbance OD600; AID 2728, 2010; shares compounds with AI-2 QS mod; Vibrio harveyi BB721 growth, 9 h; growth inhibition, % at 7.5 µM; 750 tested, 3% active;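 active = every replicate shows growth inhibition above 50%; inconclusive = at least half but not all replicates above 50% inhibition; inactive = under half of replicates above 50% inhibition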
AI-2 QS JMH597 = Vibrio harveyi AI-2 signaling luminescence modulation – JMH597 strain, confirmation | shares compounds with AI-2 QS mod | AID 2736, 2010 | inhibition, % at 7.5 µM | Vibrio harveyi JMH597 AI-2 quorum sensing luminescence, 9 h; luxN and CqsS knockout, AI-2 only | 750 tested, 97% active;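 active = every replicate shows more than 75% inhibition of signal versus neutral control wells; inconclusive = half to three quarters of replicates exceed 75% inhibition; inactive = fewer than half of replicates exceed 75% inhibition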
Each line names hits and unclear results; the compound was inactive in the other large screens (follow-up assays come after a bar, where shown).

COCCNC(=O)CSc1nc2nn(-c3ccccc3)c(=O)c-2c2n1CCCCC2	none
CCc1ccc(CCC(=O)Nc2ccc(C)c(C)c2)o1	AI-2 QS mod -87 | JMH597 growth rt inactive | BB721 const-QS lum 93 | BB721 growth inactive | AI-2 QS JMH597 96
CCc1ccc(NC(=O)CCc2ccc(CC)o2)cc1	AI-2 QS mod inconclusive | JMH597 growth rt inactive | BB721 const-QS lum inactive | BB721 growth inactive | AI-2 QS JMH597 88
N/C(=N\OC(=O)COc1ccccc1)c1cccnc1	AI-2 QS mod -88 | JMH597 growth rt inactive | BB721 const-QS lum 95 | BB721 growth inactive | AI-2 QS JMH597 97
CC(C)c1ccc(NC(=O)CSc2nc3ncccc3[nH]2)cc1	AI-2 QS mod -83 | JMH597 growth rt inactive | BB721 const-QS lum 93 | BB721 growth inactive | AI-2 QS JMH597 95
Clc1cccc(CSc2nnc(-c3c[nH]c4ccccc34)o2)c1	AI-2 QS mod -88 | JMH597 growth rt inactive | BB721 const-QS lum 93 | BB721 growth inactive | AI-2 QS JMH597 95
COc1ccc(C(=O)CC(=O)C(=O)NCCc2cccc(C)c2)cc1	none
O=C(Nc1ccc(S(=O)(=O)Nc2cnc3ccccc3n2)cc1)c1cc(F)c(F)cc1Cl	none
O=C(c1ccccc1)c1c2c(cc3sc4ccccc4[n+]13)-c1cccc3cccc-2c13	none (no result: AI-2 QS mod, PolyA inh, T cruzi inh)
CC1SC(C)C(=O)N(CC(=O)Nc2ccc([N+](=O)[O-])cc2)C1=O (configuration not stated)	AI-2 QS mod -94 | JMH597 growth rt inactive | BB721 const-QS lum 99 | BB721 growth inactive | AI-2 QS JMH597 99
Cc1cc(-c2ccc3c(c2)COc2c4ccccc4nn2-3)on1	none
Cc1ccc(Oc2ccc(NC(=O)CSc3n[nH]c(N)n3)cc2)cc1	AI-2 QS mod -94 | JMH597 growth rt inactive | BB721 const-QS lum 95 | BB721 growth inactive | AI-2 QS JMH597 98
O=C(CN1C(=O)c2ccccc2C1=O)Nc1ccc(S(=O)(=O)N2CCOCC2)cc1	AI-2 QS mod -97 | JMH597 growth rt inactive | BB721 const-QS lum 99 | BB721 growth inactive | AI-2 QS JMH597 100
Nc1nc(SCC(=O)c2ccc(Oc3ccccc3)cc2)n[nH]1	AI-2 QS mod -94 | JMH597 growth rt inactive | BB721 const-QS lum 97 | BB721 growth inactive | AI-2 QS JMH597 98
COC(=O)c1ccc(C)c(NC(=O)Cn2cnc3ccccc3c2=O)c1	AI-2 QS mod -86 | JMH597 growth rt inactive | BB721 const-QS lum 94 | BB721 growth inactive | AI-2 QS JMH597 96
Cc1ccccc1OCCOC(=O)c1cc(S(=O)(=O)N2CCCCC2)ccc1N1CCOCC1	none (no result: AI-2 QS mod, PolyA inh, T cruzi inh)
CCCCCc1nnc(NC(=O)Cn2cnc3ccccc3c2=O)s1	AI-2 QS mod -94 | JMH597 growth rt inactive | BB721 const-QS lum 98 | BB721 growth inactive | AI-2 QS JMH597 99
COc1ccc2cc(/C=C/C(=O)N3CCN(CC(=O)N4CCCCCC4)CC3)ccc2c1	none (no result: AI-2 QS mod)
CC(C)C(=O)NC(c1ccco1)c1ccc2cccnc2c1O (configuration not stated)	none
O=C1S/C(=C\c2ccc(O)c([N+](=O)[O-])c2)C(=O)N1Cc1cccc([N+](=O)[O-])c1	none
CCOc1ncccc1C(=O)OCC(=O)c1cccc(Br)c1	none
N#Cc1nc(-c2ccccc2F)oc1NCc1ccccc1	AI-2 QS mod -90 | JMH597 growth rt inactive | BB721 const-QS lum 96 | BB721 growth inactive | AI-2 QS JMH597 97
Cc1cc(C)cc(NC(=O)/C=C/c2ccc([N+](=O)[O-])s2)c1	none
